We go through five compounds from PMC11191573 (ACS Omega, 2024).

The subject of one data set is TNF mRNA in THP-1 cells. Briefly: RT-qPCR of TNF in Aβ1–42-stimulated THP-1 cells. Format: cell-based, human. Conditions: 10 μM Aβ1–42, 24 h; ARA 0.1 μM, LPC 10 μM, LTN 0.1 μM, POA 10 μM, ZX 1 μM. In general terms: Real-time PCR tracks product formation cycle by cycle.
Data set [1] concerns the target T1, Aβ1–42 (Homo sapiens, UniProt P05067). Nature of the data set: ThT assay of Aβ1–42 aggregation. In kind it is biochemical. Conditions: for Time course of RFU (curve shape) at lower concentrations: 25 and 50 μM constituent, data not shown; for Concentration dependence of activity in ThT assay: 25, 50, 100 μM. A digest of the protocol: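 Aβ1−42 was dissolved in 2 mM NaOH, lyophilized, then taken up in 20 mM phosphate buffer pH 7.4. Final concentrations were 50 μM Aβ1−42, 200 μM ThT and 100 μM constituent (25 and 50 μM for concentration dependence). Fluorescence (Ex 440/Em 484 nm) was read every 5 min for 3 h at 37 °C and blank-subtracted. Phenol red was the positive control and Aβ alone the negative. IC50 came from sigmoidal fitting. Mean ± SD, n = 3.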

The target in a further data set is Aβ1–42 fibrils (Homo sapiens, UniProt P05067). Nature of the data set: Aβ fibril destabilization assay. Format: biochemical. Conditions: 100 μM constituent, 50 μM Aβ1–42 fibrils, 37 °C, 5 h. A digest of the protocol: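 Aβ1−42 was pre-aggregated at 37 °C for 2 days, and fibril formation was confirmed by 1 h of stable ThT RFU. Constituent was then added (100 μM final; 50 μM Aβ1−42) and ThT fluorescence (Ex/Em 440/484 nm) was read for 5 h at 37 °C as in the aggregation assay. AUC was calculated. Mean ± SD, n = 3; Dunnett's test.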
Sequence of Aβ1–42 fibrils (P05067 672-713): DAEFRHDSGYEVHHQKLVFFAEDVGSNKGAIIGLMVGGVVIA

Data set [2] deals with T1, Aβ1–42. Briefly: Transmission electron microscopy of Aβ1–42 fibrils after ThT assay. Format: biochemical. Conditions: 100 μM constituent, 50 μM Aβ1–42, 3 h incubation. The method in brief: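 After the 3 h, 37 °C ThT assay (50 μM Aβ1−42, 100 μM constituent), 10 μL was spotted on a copper grid. It was stained with 2% aqueous uranyl acetate, blotted, air-dried and imaged by TEM at 120 kV.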

For data set [3], the target named is T1, Aβ1–42. Nature of the data set: PICUP oligomerization assay. Format: biochemical. Conditions: 50 μM constituent (final), 25 μM Aβ.
In another data set the test system is THP-1 cells. Briefly: MTT assay. Format: cell-based, human. Conditions: 0, 0.1, 1 or 10 μM tested, 24 h. A digest of the protocol: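 THP-1 cells were plated at 5 × 10^4 cells/well and cultured 24 h at 37 °C. Medium containing 0, 0.1, 1 or 10 μM constituent was added for a further 24 h. Viability was measured with an MTT kit per the manufacturer's protocol and used to set nontoxic working concentrations.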

Data set [4] concerns IL 1B mRNA in THP-1 cells. Nature of the data set: RT-qPCR of IL 1B in Aβ1–42-stimulated THP-1 cells. Format: cell-based, human. Conditions: 10 μM Aβ1–42, 24 h; ARA 0.1 μM, LPC 10 μM, LTN 0.1 μM, POA 10 μM, ZX 1 μM.
Data set [5] deals with T1, Aβ1–42. Briefly: FTIR spectroscopy of Aβ1–42 secondary structure. Conditions: after ThT assay, mixed with Aβ1–42. In kind it is biochemical. The method in brief:
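Samples came from completed ThT assays (50 μM Aβ1−42 ± 100 μM constituent, 37 °C, 3 h). 15 μL was dried on a diamond ATR prism at 25 °C, repeated twice. ATR-FTIR spectra were taken over 1500–1700 cm−1 with 100 s integration. The area under the parallel β-sheet absorbance band was integrated. Mean ± SD, n = 3; Dunnett's test.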

The subject of a further data set is Caco-2 cells. Conditions: in vitro; cited from earlier work.
Data set [6] has as its system TNF protein in THP-1 cell culture media. Briefly: ELISA of TNF in supernatant of Aβ1–42-stimulated THP-1 cells. Format: cell-based, human. Conditions: 10 μM Aβ1–42, 24 h; LTN 0.1 μM. A digest of the protocol: (§1)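 THP-1 cells were seeded at 5 × 10^5 cells/mL and differentiated to adherent macrophage-like cells (24 h). They were rested 24 h at 37 °C in RPMI-1640/10% FBS/1% P/S, then stimulated with 10 μM Aβ1−42 ± constituent for 24 h. Supernatant was assayed with human IL-1β or TNF-α sandwich ELISA kits, reading A450 and converting to pg/mL. Mean ± SE, n = 3; Tukey's test.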

Data set [7] relates to IL 1B protein in THP-1 cell culture media. Briefly: ELISA of IL 1B in supernatant of Aβ1–42-stimulated THP-1 cells. In kind it is cell-based, human. Conditions: 10 μM Aβ1–42, 24 h; LTN 0.1 μM. A digest of the protocol: as §1
On the technique in general: ELISA stands for enzyme-linked immunosorbent assay.

For data set [8] the following is noted: monkeys, after feeding; cited from earlier work.
A further data set concerns Aβ. Conditions: previously shown; cited from earlier work.
The target of data set [9] is T1, Aβ1–42. Conditions: previous paper; cited from earlier work.

As usually defined, the IC50 is the concentration that inhibits the measured activity by half.

T1 sequence (P05067 672-713): as above

With `CCCCC/C=C\C/C=C\C/C=C\C/C=C\CCCC(=O)O` [ARA, arachidonic acid], the “TNF mRNA induced by Aβ1–42” value with TNF mRNA in THP-1 cells is on record as “not suppressed”. For the same compound, at Aβ1–42 [1], the IC50 was determined as 37.4 µM and the “Time course of RFU (curve shape) at lower concentrations” value (shortened to “Time course … at lower concentrations”) is listed as “did not improve”. Also, at Aβ1–42 [1] (100 μM ARA, 50 μM Aβ1–42), the “RFU at start of ThT assay” value is on record as “approximately 25 RFU”. Further, on Aβ1–42 fibrils, the “RFU of ThT during incubation with preformed Aβ1–42 fibrils” value (“RFU of ThT during incubation” for short) is “remained unchanged”. The “Inhibition of Aβ1–42 aggregation observed by TEM” value (shortened to “Inhibition … by TEM”) on Aβ1–42 [2] was “inhibited Aβ1–42 aggregation”. On Aβ1–42 [3], the “Inhibition of Aβ1–42 oligomerization (PICUP)” value (shortened to “Inhibition … (PICUP)”) is on record as “did not inhibit oligomerization”. In addition, the “Optimal (nontoxic) concentration determined by MTT assay” value (“Optimal (nontoxic) concentration” for short) with THP-1 cells was 0.1 µM. Also, in data set [4], the “IL 1B mRNA induced by Aβ1–42” value was “not suppressed”. In addition, the “AUC of absorbances in the range of 1615–1645 cm^–1 (parallel β-sheet)” value (shortened to “AUC of absorbances”) at Aβ1–42 [5] was “decrease”.

As for `CC1=C[C@H](O)CC(C)(C)[C@H]1/C=C/C(C)=C/C=C/C(C)=C/C=C/C=C(C)/C=C/C=C(C)/C=C/C1=C(C)C[C@@H](O)CC1(C)C` [LTN, lutein], the “TNF mRNA induced by Aβ1–42” value in the data set on TNF mRNA in THP-1 cells was “suppressed”. On Aβ1–42 [1], the IC50 amounted to 74 µM, the “Concentration dependence of activity in ThT assay” value is “concentration-dependent” and the “Time course … at lower concentrations” value was “sigmoidal curve”. Also, the “RFU of ThT during incubation” value on Aβ1–42 fibrils is “remained unchanged”. In addition, the “Intestinal absorption of LTN in the presence of LPC” value in the data set with Caco-2 cells is listed as “increases”. Also, the “Inhibition … by TEM” value at Aβ1–42 [2] is reported as “inhibited the Aβ1–42 aggregation the most”. For the same compound, the “Protein concentration of TNF in the supernatant” value in [6] is “no difference was observed”. The “Inhibition … (PICUP)” value at Aβ1–42 [3] is on record as “did not inhibit oligomerization”. Moreover, the “Protein concentration of IL 1B in the supernatant” value in data set [7] was “suppressed”. The “Concentration of LTN in the brains” value in data set [8] is “increases”. Moreover, the “Optimal (nontoxic) concentration” value in the data set with THP-1 cells stood at 0.1 µM. Further, the “Inhibition of Aβ aggregation” value in the data set on Aβ is on record as “inhibit Aβ aggregation”. Further, the “IL 1B mRNA induced by Aβ1–42” value in data set [4] is “suppressed”. Moreover, the “AUC of absorbances” value on Aβ1–42 [5] was “particular decrease”.

Turning to `CCCCCC/C=C\CCCCCCCC(=O)O` [POA, palmitoleic acid], the “TNF mRNA induced by Aβ1–42” value with TNF mRNA in THP-1 cells is listed as “not suppressed”. In addition, at Aβ1–42 [1], the “Concentration dependence of activity in ThT assay” value is “no concentration dependence”. The “RFU of ThT during incubation” value on Aβ1–42 fibrils was “decreased”. Moreover, at Aβ1–42 [2], the “Inhibition … by TEM” value is given as “inhibited Aβ1–42 aggregation” and the “Morphology of Aβ fibrils by TEM” value is listed as “amorphous”. In addition, the “Inhibition … (PICUP)” value at Aβ1–42 [3] is reported as “inhibited oligomerization”. The “Optimal (nontoxic) concentration” value in the data set with THP-1 cells was 10 µM. Also, the “IL 1B mRNA induced by Aβ1–42” value in data set [4] is listed as “not suppressed”.

For `CC1=C(/C=C/C(C)=C/C=C/C(C)=C/C=C/C=C(C)/C=C/C=C(C)/C=C/C2=C(C)C[C@@H](O)CC2(C)C)C(C)(C)C[C@H](O)C1` [ZX, zeaxanthin], in the data set with TNF mRNA in THP-1 cells, the “TNF mRNA induced by Aβ1–42” value is reported as “not suppressed”. The “RFU of ThT during incubation” value on Aβ1–42 fibrils is given as “remained unchanged”. The “Inhibition … by TEM” value at Aβ1–42 [2] was “inhibited Aβ1–42 aggregation”. Also, the “Inhibition … (PICUP)” value on Aβ1–42 [3] is on record as “inhibited oligomerization”. In the data set with THP-1 cells, the “Optimal (nontoxic) concentration” value was 1 µM. Further, in the data set with Aβ, the “Inhibition of Aβ aggregation” value is recorded as “inhibit Aβ aggregation”. For the same compound, the “IL 1B mRNA induced by Aβ1–42” value in data set [4] is on record as “not suppressed”. At Aβ1–42 [5], the “AUC of absorbances” value is reported as “decrease”.

For L-α-lysophosphatidylcholine [LPC], the “TNF mRNA induced by Aβ1–42” value in the data set with TNF mRNA in THP-1 cells was “not suppressed”. Moreover, the “Time course … at lower concentrations” value on Aβ1–42 [1] is “did not improve”. Moreover, on Aβ1–42 fibrils, the “RFU of ThT during incubation” value is “remained unchanged”. Moreover, the “Inhibition … by TEM” value at Aβ1–42 [2] is reported as “inhibited Aβ1–42 aggregation”. The “Optimal (nontoxic) concentration” value with THP-1 cells was determined as 10 µM. Further, on Aβ1–42 [9], the “Effect on Aβ1–42 aggregation” value is on record as “facilitates Aβ1–42 aggregation”. Also, in [4], the “IL 1B mRNA induced by Aβ1–42” value was “not suppressed”. At Aβ1–42 [5], the “AUC of absorbances” value is “particular decrease”.
